Source: ChEMBL document CHEMBL1133135, “Grignard-mediated synthesis and preliminary biological evaluation of novel 3-substituted farnesyl diphosphate analogues” (Bioorg Med Chem Lett, 2000)

Legend:
[1] = target: Protein farnesyltransferase (Homo sapiens) (UniProt P49354+P49356); assay: Relative Vmax for Farnesyltransferase at 10 uM; assay type: protein-complex assay
In short: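 Baculovirus-expressed, purified recombinant mammalian FTase in a continuous fluorometric assay with dansyl-GCVLS-OH peptide cosubstrate, testing each FPP analogue as alternative prenyl donor. Relative Vmax is the Vmax with analogue at 10 μM divided by the Vmax with FPP at 10 μM under the same conditions. Analogue concentrations were checked by phosphate analysis.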

[2] = tested on: CC(C)=CCC/C(C)=C/CC/C(=C/COP(=O)(O)OP(=O)(O)O)C1CCCC1; assay: Km for mammalian protein Farnesyltransferase expressed in baculovirus
[3] = tested on: CC(C)=CCC/C(C)=C/CC/C(C)=C/COP(=O)(O)OP(=O)(O)O

| Compound | Krel [1] | Km [2] [µM] | Km [3] [µM] |
| --- | --- | --- | --- |
| CC(C)=CCC/C(C)=C/CC/C(=C/COP(=O)(O)OP(=O)(O)O)C1CCCC1 | 0.072 |  |  |
| Protein farnesyltransferase (Homo sapiens) (from UniProt P49354+P49356) |  | 0.102 | 0.107 |
| C=C(C)/C(=C\COP(=O)(O)OP(=O)(O)O)CC/C=C(\C)CCC=C(C)C | 0 |  |  |
| C=CC/C(=C\COP(=O)(O)OP(=O)(O)O)CC/C=C(\C)CCC=C(C)C | 0.053 |  |  |
| CC(C)=CCC/C(C)=C/CC/C(=C/COP(=O)(O)OP(=O)(O)O)c1ccc(F)cc1 | 0.002 |  |  |
| C=C/C(=C\COP(=O)(O)OP(=O)(O)O)CC/C=C(\C)CCC=C(C)C | 0.521 |  |  |

More lines, main results first:

| Krel [1] | Compound | Km [2] [µM] | Km [3] [µM] |
| --- | --- | --- | --- |
| 0.042 | CC(C)=CCC/C(C)=C/CC/C(=C/COP(=O)(O)OP(=O)(O)O)CC(C)(C)C |  |  |
| 0 | CCC(C)/C(=C\COP(=O)(O)OP(=O)(O)O)CC/C=C(\C)CCC=C(C)C (configuration not stated) |  |  |
| 0.078 | CCC/C(=C\COP(=O)(O)OP(=O)(O)O)CC/C=C(\C)CCC=C(C)C |  |  |
| 0 | CC(C)=CCC/C(C)=C/CC/C(=C/COP(=O)(O)OP(=O)(O)O)CC(C)C |  |  |
| 0.013 | CC(C)=CCC/C(C)=C/CC/C(=C/COP(=O)(O)OP(=O)(O)O)C(C)C |  |  |
